Sampled rows, rich in hits. Any-hit rate of the full collection: about 1.8%.
proCasp3 act = activators of human procaspase-3; recombinant procaspase-3 D3A, Ac-DEVD-pNA absorbance 405 nm; AID 463141; hit rate 0.11% among 330,000; activation, % at 8.5 µM;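 active means activation above the mean of all tested compounds plus 3 SD, cut at about 21% in these data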;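 further: 0% = DMSO alone and 100% = DMSO wells spiked with extra 5 µM PC-3 D3A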
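Assay system: Autoprocessing-dead procaspase-3 D3A mutant enzyme; also added: Ac-DEVD-pNA; doses: one concentration, 8.5 µM nominal, 0.8% DMSO; times: 1 h compound preincubation, 2 h substrate hydrolysis at 25 °C; technique: 405 nm absorbance of p-nitroaniline, reads at 0 and 120 min; measure: % activation between DMSO and enzyme-spiked controls; repeats: single replicate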
Apaf1 inhib = blocks human Apaf-1 apoptosome activity; O14727; reconstituted apoptosome caspase-3 activity, DEVD-Rh110 fluorescence; inhibition, % at 20 µM; hit rate 0.71% among 330,000; active means inhibition of at least 40% at 20 µM;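 further: plate controls were DMSO wells for no effect and DEVD-CHO caspase inhibitor wells for full effect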
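Material: cell-free apoptosome with Apaf-1, procaspase-3 and caspase-9; Buffer or medium: Hepes pH 7.5 with detergent and BSA; Reagent: cytochrome c trigger plus (Z-DEVD)2-Rh110 caspase-3 substrate; Times: compound with Apaf-1, dATP, procaspase-3 30 min, then 50 min reaction, room temperature; Technique: Rh110 fluorescence intensity.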
proCasp7 act = counter-screen: procaspase-7 (human) activation. AID 463210. P55210. activation, % at 8.5 µM. recombinant procaspase-7, Ac-DEVD-pNA absorbance 405 nm; D23A/D198A/D206A triple mutant, cannot self-cleave; scale: DMSO 0, 5 µM enzyme 100. hit rate 0.093% among 330,000;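 active means percent activation above the screen-wide mean plus 3 SD, cut at about 25% in these data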
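Assay system: Uncleavable procaspase-7 mutant enzyme / Input: 2 µM procaspase-7 mutant as dispensed / Dosing: single nominal 8.5 µM compound dose, 0.8% DMSO final / Timing: 1 h enzyme–compound preincubation and 2 h substrate reaction, both 25 °C / Detection: p-Nitroaniline absorbance at 405 nm, read at 0 and 120 min / Replication: singlicate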
GSTO1 inh = blocks human GSTO1 in RBBP9 counter-screen | recombinant GSTO1, activity-based probe fluorescence polarization | inhibition, % at 5.96 µM | hit rate 1.1% among 300,000 | AID 1974;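 active means inhibition above the campaign mean inhibition plus 3 SD, cut at about 35% in these data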;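 further: 0% = GSTO1-1 with DMSO and 100% = wells lacking GSTO1-1 enzyme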
EBNA-1 inh = blocks EBNA-1 binding to DNA; EBNA-1 DNA binding, fluorescence polarization; inhibition, % at 14.8 µM; hit rate 0.34% among 300,000; AID 1950; in the data active means inhibition above about 28%
ZTA counter = counter-screen for EBNA-1 inhibitors: inhibitors of Epstein-Barr virus ZTA | P03206 | ZTA-DNA binding, fluorescence polarization | inhibition, % at 11 µM | hit rate 0.15% among 320,000; in the data active means inhibition above about 33%
The depositor's hits bear a star; . = not tested or not shown; + = active, no number.

SMILES	proCasp3 act	Apaf1 inhib	proCasp7 act	GSTO1 inh	EBNA-1 inh	ZTA counter
CCCCCCCC[n+]1cccc(C(=O)N(CC)CC)c1	8	-3	1	1	-1	-12
CS(=O)c1nc(-c2ccc(Br)cc2)cc(-c2ccccc2)c1C#N (configuration not stated)	-13	55*	1	-18	-6	0
O=C(NCC(F)(F)F)c1ccc(S(=O)(=O)Nc2ccccc2N2CCCC2)cc1	-1	54*	-18	.	.	.
CC(C)CN=C(NS(=O)(=O)c1ccccc1)C(Cl)(Cl)Cl	-1	3	2	78*	6	3
CN1CCN(Cc2nc3c([nH]2)c(=O)[nH]c(=O)n3C)CC1	-12	5	-1	36*	-6	12
COc1cc(NC(=O)CN2C(=O)NC3(CCOc4ccccc43)C2=O)cc(OC)c1 (configuration not stated)	7	59*	-5	.	.	-8
CC(=O)NNC(=O)CCn1c2c(c3ccccc31)CCCC2	3	-3	4	-3	4	10
Cc1cccc(NC(=O)CNC(=O)COC(=O)C2CC2C)c1C (configuration not stated)	3	4	5	.	.	.
O=C(COc1coc(CN2CCc3ccccc32)cc1=O)Nc1cccc(F)c1	1	-2	1	8	2	8
COc1ccc(OC)c(NC(=O)COC(=O)CN2C(=O)NC3(CCCC3)C2=O)c1	4	-4	3	.	.	9
CCN(Cc1ccccc1)S(=O)(=O)c1ccc(C(=O)N(CCCN(C)C)c2nc3c(F)cccc3s2)cc1	5	19	0	2	6	-1
Cc1cccc(CSC2=NCCN2S(=O)(=O)c2ccc(F)cc2)c1	2	9	3	-1	16	12
COC1=C(Nc2ccc(OC)cc2)C(=O)c2ccccc2C1=O	-9	27	-4	17	-7	-2
CNc1ccc(Br)cc(C(=O)/C=C/c2ccc(Cl)cc2Cl)c1=O	-16	33	-20	35*	-7	6
CC(=O)Nc1ccc(NC(=O)CC2Nc3cccc4cccc(c34)NC2=O)cc1 (configuration not stated)	-3	96*	-4	28	7	5
CCC(C)N(CC(=O)Nc1cccc(C)c1C)C(=O)CCl (configuration not stated)	1	-15	11	52*	2	-7
Cc1ccc(C(=O)Nn2c(N)c(S(=O)(=O)c3ccc(C)cc3)c3nc4ccccc4nc32)cc1	1	32	-1	-8	-2	-6
COc1ccc(OC)c2sc(N(CCCN(C)C)C(=O)c3ccc(S(=O)(=O)N4CCc5ccccc5C4)cc3)nc12	1	55*	8	-4	10	33
Cc1ccc(S(=O)(=O)NCc2ccccc2)cc1C(=O)N1CCCCC1	-4	9	-5	7	-17	-1
CCN1/C(=C/C=C/c2oc3ccc4ccccc4c3[n+]2CC)Oc2ccc3ccccc3c21	-4	76*	-20	-34	29*	29
COc1ccc2[nH]cc(C(=O)CN3CC(C)CC(C)C3)c2c1 (configuration not stated)	6	1	1	2	-10	-23
COc1ccc(-c2c(-c3ccc(OC)nc3)c3ccccc3n2C)cc1	-26	26	-44	.	.	.
CC1(C)NC(=O)N(CC(=O)OCC(=O)c2ccc(F)cc2)C1=O	10	-2	4	7	102*	1
COc1ccc(NC(=O)CN(C)C(=O)c2cc(-c3ccco3)nc3ccccc23)cc1	5	15	-9	37*	-11	-20
CC1CCC2(CC1)NC(=O)N(NC(=O)c1ccc(OC(C)C)cc1)C2=O (configuration not stated)	.	-8	.	.	.	.
SMILES	proCasp3 act	Apaf1 inhib	proCasp7 act	GSTO1 inh	EBNA-1 inh	ZTA counter
COc1ccc([C@H]2C(C(=O)O)=C[C@@H](CC3CCCC3)N2S(=O)(=O)c2ccc(C)cc2)cc1OC	8	7	13	.	.	.
COC(=O)CNC(=O)Cn1c(=O)n(Cc2ccc(F)cc2)c(=O)c2sccc21	-7	4	1	4	6	12
Cn1ncc([N+](=O)[O-])c1C(=O)NC1CCCCC1	6	-7	-1	-4	5	10
C/C(CCC(=O)O)=N/Nc1ccc([N+](=O)[O-])cc1[N+](=O)[O-]	-14	9	-2	38*	-7	7
CCOC(=O)N1CCN(C(=O)COC(=O)c2ccc(S(=O)(=O)N(CC)CC)cc2)CC1	-4	0	4	15	-8	-1
CSc1ccc(C(=O)NCC(c2ccco2)N(C)C)cc1[N+](=O)[O-] (configuration not stated)	0	12	-11	3	-9	12
CCC1Cc2c(nc(N)c3c(N)nc(N4CCCCC4)c(C#N)c23)O1 (configuration not stated)	6	7	15	1	3	13
O=C(NC1CCS(=O)(=O)C1)Oc1ccccc1 (configuration not stated)	0	51*	2	-3	9	-13
NNC(=O)c1oc2nc(-c3ccco3)cc(-c3ccco3)c2c1N	-9	8	-16	52*	7	11
O=C(NN1C(=O)/C(=C/c2cc([N+](=O)[O-])ccc2O)SC1=S)c1ccccc1O	0	-5	-12	67*	4	19
CC(=O)NCc1ccc(C(=O)CCl)s1	-6	-1	-28	78*	-12	-9
CCOc1ccc(/C=C/C(=O)Nc2ccc(C(N)=O)cc2)cc1OC	-1	-17	4	-1	15	21
Cn1c(=O)c2c(ncn2CC(=O)OCC(=O)Nc2cc(Cl)ccc2C#N)n(C)c1=O	-4	-2	11	.	.	.
CCN(CC)c1ccc(N=Cc2ccccc2[N+](=O)[O-])cc1	-9	62*	-22	69*	177*	+
O=C1c2ccc3c4c(ccc(c24)C(=O)N1NC(=O)C(F)(F)F)CC3	-2	3	-5	0	-6	-5
COc1cc(N)c(Cl)cc1C(=O)OCC(=O)NC(=O)NCc1ccco1	11	-8	5	.	.	.
CCOC(=O)N1CCC2(CC1)C(C#N)=C(N)Oc1n[nH]c(CSc3ccc(C)cc3)c12	7	13	1	36*	4	-1
COc1ccc(-n2c(=S)[nH]c3cc(C(=O)NCc4ccco4)ccc3c2=O)c(OC)c1	2	15	-2	5	-1	-11
CC(C)N=c1cc2n(-c3ccc(Cl)cc3)c3ccccc3nc-2cc1Nc1ccc(Cl)cc1	-7	68*	-11	7	3	-22
C=CCNC(=O)C1CCN(S(=O)(=O)c2ccc3ccccc3c2)CC1	5	0	-5	0	12	-12
CC1=CC(=O)c2c(O)ccc(O)c2C1=O	-11	.	-12	69*	42*	36*
CCCNC(=S)N1CCN(C(c2ccccc2)c2ccccc2)CC1	-8	32	6	-2	-6	1
CCN1C(N(C)CCc2c[nH]c3ccccc23)=N[C@@H](c2cccc(C(F)(F)F)c2)C(C(=O)OC)=C1C	-3	55*	3	.	.	.

Source: PubChem
